From PubChem BioAssay AID463093 (The Scripps Research Institute Molecular Screening Center, 2010)
Activity calls are given as the source filed them.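 How the source made its calls: active means compound blocking at least 90% of GSTO1 probe labeling in gels, or giving a GSTO1 band over fivefold background; inactive means the rest.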

Molecular target: Glutathione S-transferase omega-1 (Homo sapiens) (UniProt P78417)
Assay: GSTO1 target engagement in intact cells, late-stage follow-up, mechanism study for GSTO1 inhibitor project, cell-based, MDA-MB-435, competitive ABPP, click chemistry, fluorescence (AID 463093)
Conditions: MDA-MB-435 in situ competitive ABPP, gel fluorescence; for fold labeling / inhibition: stronger effect = higher value; for inhibition: in situ competitive ABPP
In short: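 dosing = 1, 0.5, 0.25 µM compound | material = MDA-MB-435 cells, in situ treatment | quantity = soluble proteome adjusted to 1 mg/mL protein | detection = SDS-PAGE in-gel fluorescence | times = compound on cells 1 h 37 °C, click labeling 1 h 25 °C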

Sequence of Glutathione S-transferase omega-1 (Homo sapiens) (P78417 whole entry, looked up): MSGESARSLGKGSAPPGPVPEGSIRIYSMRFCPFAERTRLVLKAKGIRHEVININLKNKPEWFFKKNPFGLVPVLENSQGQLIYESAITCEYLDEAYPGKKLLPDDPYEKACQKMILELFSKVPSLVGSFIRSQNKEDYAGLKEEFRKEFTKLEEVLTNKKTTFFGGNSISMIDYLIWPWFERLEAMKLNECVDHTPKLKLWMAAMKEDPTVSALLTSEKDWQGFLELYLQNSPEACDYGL

outcome (direct ABPP, click chemistry): active
fold labeling (direct ABPP, click chemistry, click labeling 0.25 uM, at 0.25 µM): > 5
fold labeling (direct ABPP, click chemistry, click labeling 0.5 uM, at 0.5 µM): > 5
fold labeling (direct ABPP, click chemistry, click labeling fold over background 1 uM, at 1 µM): > 5
inhibition (at 1 µM): 100%
inhibition (inhibition, at 0.25 µM): 99%
inhibition (inhibition, at 0.5 µM): 100%
Structure (SMILES): C#CCN(CCCN(C(=O)CCl)c1ccc([N+](=O)[O-])cc1)C(=O)C(F)(F)F
